By bioavailability is commonly meant dose-corrected exposure relative to a reference, in per cent. A low value points to poor availability. A word on the half-life: it is the time in which the quantity being followed falls by half. A low value points to fast loss. Usually IC50 stands for the point on the concentration scale where inhibition reaches its midpoint. Higher therefore signals weaker potency. The term EC50 denotes the concentration needed to bring the measured effect to its halfway point. As usually defined, the Kp is tissue or fluid exposure divided by exposure in the circulation. By ED50 is commonly meant the dose that gives a 50% effect, or the effect in half of the subjects.

A short description of data set [1]: Bioavailability in rat. Type of data set: ADME, organism-based. The settings on record: in vivo.
Data set [2] is described as follows: Half life in rat. Type of data set: ADME, organism-based. The settings on record: in vivo.
Data set [3] in a line: Stability assessed as liver microsomal turnover in rat at 1 uM. In kind it is ADME, Microsome. The settings on record: liver microsomes, read-out: Stability. The method in brief: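 Compound at 1 μM was incubated with rat liver microsomal protein (5 mg/mL) plus NADPH at 37 °C for 20 min. Percentage of parent remaining was quantified by LC–MS.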
A general note: Microsomes from liver hold many membrane-bound enzymes, among them those of drug oxidation.

For the next data set, the target named is Gamma-secretase. In words: Inhibition of gamma secretase. In kind it is protein-complex assay, Homo sapiens.
Data set [4] relates to Mus musculus. Description: Plasma concentration for reduction of DEA-extractable brain beta amyloid in orally dosed APP-YAC mouse after 4 hrs relative to control. Type of data set: ADME, organism-based. An outline of the steps: (§1)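 APP-YAC transgenic mice were dosed orally with a dose-response titration, with vehicle and a positive-control γ-secretase inhibitor as references. At 4 h post-dose, DEA-extractable brain Aβ was measured alongside plasma and brain drug levels. EC50 is the plasma or brain concentration giving a 50% cut in brain Aβ. ED50 is the oral dose reaching those levels.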

The test system of data set [5] is Mus musculus. Description: Brain concentration for reduction of DEA-extractable brain beta amyloid in orally dosed APP-YAC mouse after 4 hrs relative to control. Type of data set: ADME, organism-based. An outline of the steps: as §1
A short description of data set [6]: Brain to plasma ratio for reduction of DEA-extractable brain beta amyloid in orally dosed APP-YAC mouse after 4 hrs. In kind it is ADME, organism-based. The settings on record: po.
In data set [7] the test system is Mus musculus. Description: Reduction of DEA-extractable brain beta amyloid in orally dosed APP-YAC mouse after 4 hrs. Type of data set: ADME, organism-based. The settings on record: po. The method in brief: as §1

Compound `CS(=O)(=O)NCC1CCCC(c2cc(F)ccc2F)(S(=O)(=O)c2ccc(Cl)cc2)C1` (stereo not drawn) came in with a bioavailability in data set [1] of 31%. The same compound had a half-life in data set [2] of 1.1 h.
As to `CCN1C[C@@H]2C[C@](c3cc(F)ccc3F)(S(=O)(=O)c3ccc(Cl)cc3)CC[C@@H]2NS1(=O)=O` (racemic), the metabolised at 1 µM in data set [3] was 46%. Also, the IC50 against Gamma-secretase worked out at 0.4 nM.
As for `CC(C)N1C[C@@H]2C[C@](c3cc(F)ccc3F)(S(=O)(=O)c3ccc(Cl)cc3)CC[C@@H]2NS1(=O)=O` (racemic), the IC50 against Gamma-secretase is 0.41 nM. That is a sub-nanomolar value.
On to `CC(C)(C)N1C[C@@H]2C[C@](c3cc(F)ccc3F)(S(=O)(=O)c3ccc(Cl)cc3)CC[C@@H]2NS1(=O)=O` (racemic), for which the metabolised at 1 µM in data set [3] was found to be 15%. For the same compound, 1.39 nM corresponded to half-maximal inhibition against Gamma-secretase (IC50).
`O=S1(=O)NC[C@@H]2C[C@](c3cc(F)ccc3F)(S(=O)(=O)c3ccc(Cl)cc3)CC[C@@H]2N1C1CC1` (racemic): the EC50 in the data set on Mus musculus [4] was determined as 104 nM; in the data set on Mus musculus [5] it was 20 nM. In data set [6], the Kp at 4 h worked out at 0.16. The compound further displayed an ED50 in the data set with Mus musculus [7] of 11.4 mg/kg. On Gamma-secretase, this compound came in with an IC50 of 0.04 nM.
Turning to `O=S1(=O)NC[C@@H]2C[C@](c3cc(F)ccc3F)(S(=O)(=O)c3ccc(Cl)cc3)CC[C@@H]2N1` (racemic), the metabolised at 1 µM in data set [3] amounted to 9%. The same compound showed an IC50 on Gamma-secretase of 6.18 nM.
The matching figures for `O=S1(=O)N[C@H]2CC[C@@](c3cc(F)ccc3F)(S(=O)(=O)c3ccc(Cl)cc3)C[C@H]2CN1C1CC1` (racemic): 14% and 0.19 nM.
The matching figures for `CCCN1C[C@@H]2C[C@](c3cc(F)ccc3F)(S(=O)(=O)c3ccc(Cl)cc3)CC[C@@H]2NS1(=O)=O` (racemic): 63% and 1.17 nM.
As for `O=S1(=O)N[C@H]2CC[C@@](c3cc(F)ccc3F)(S(=O)(=O)c3ccc(Cl)cc3)C[C@H]2CN1C1CCC1` (racemic), in data set [3], the metabolised at 1 µM amounted to 68%. This compound also gave a 50% inhibitory concentration (IC50) at Gamma-secretase of 0.26 nM.
The matching figures for `CN1C[C@@H]2C[C@](c3cc(F)ccc3F)(S(=O)(=O)c3ccc(Cl)cc3)CC[C@@H]2NS1(=O)=O` (racemic): 17% and 0.9 nM.
Turning to `CCC1C[C@@H]2C[C@](c3cc(F)ccc3F)(S(=O)(=O)c3ccc(Cl)cc3)CC[C@@H]2CS1(=O)=O` (single isomer, unassigned), the EC50 in the data set on Mus musculus [4] is 761 nM; with Mus musculus [5] it was 327 nM. Besides, the Kp at 4 h in data set [6] turned out to be 0.41. Also, it took a dose of 3.9 mg/kg to reach the 50% effect level with Mus musculus [7] (ED50). Moreover, in data set [3], the metabolised at 1 µM was determined as 15%. The midpoint of inhibition against Gamma-secretase, the IC50, lay at 0.76 nM.
Consider `CCC1C[C@@H]2C[C@](c3cc(F)ccc3F)(S(=O)(=O)c3ccc(Cl)cc3)CC[C@@H]2NS1(=O)=O` (single isomer, unassigned), for which the concentration for a half-maximal effect (EC50) is 380 nM in the data set with Mus musculus [4] and 88 nM with Mus musculus [5]. For the same compound, the Kp at 4 h in data set [6] was determined as 0.18. The same compound had an ED50 in the data set on Mus musculus [7] of 2.8 mg/kg. Moreover, the metabolised at 1 µM in data set [3] came to 7%. The compound further had an IC50 at Gamma-secretase of 0.06 nM.
For `CC1C[C@@H]2C[C@](c3cc(F)ccc3F)(S(=O)(=O)c3ccc(Cl)cc3)CC[C@@H]2NS1(=O)=O` (single isomer, unassigned), in data set [3], the metabolised at 1 µM was 20%. The compound further showed an IC50 against Gamma-secretase of 0.08 nM.
Regarding `CCCC1C[C@@H]2C[C@](c3cc(F)ccc3F)(S(=O)(=O)c3ccc(Cl)cc3)CC[C@@H]2NS1(=O)=O` (single isomer, unassigned), in data set [3], the metabolised at 1 µM is 32%. This compound showed an IC50 against Gamma-secretase of 0.24 nM.

The record behind these values is ChEMBL document CHEMBL1147804, “3,4-Fused cyclohexyl sulfones as gamma-secretase inhibitors” (Bioorg Med Chem Lett, 2006).
